The results in this text go back to the M2OR odorant receptor database.
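Also: active if original authors judged signal statistically different from baseline.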

The target in the assay is T1, OR2A1 (Homo sapiens) (UniProt Q8NGT9).
T1 sequence (whole entry): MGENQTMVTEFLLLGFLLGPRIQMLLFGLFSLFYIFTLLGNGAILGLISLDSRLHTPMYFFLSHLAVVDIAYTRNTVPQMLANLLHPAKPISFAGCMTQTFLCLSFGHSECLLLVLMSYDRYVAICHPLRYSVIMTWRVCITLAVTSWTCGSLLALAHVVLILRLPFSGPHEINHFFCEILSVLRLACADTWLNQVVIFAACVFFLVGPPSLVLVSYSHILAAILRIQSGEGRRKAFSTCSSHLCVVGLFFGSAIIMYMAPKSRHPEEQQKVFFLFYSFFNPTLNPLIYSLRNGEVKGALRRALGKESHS
The conditions noted are these: stereoisomer not certain. An outline of the steps:
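Whether a receptor–molecule pair is responsive (active) rests on the original authors' judgment that its measured signal was statistically different from baseline. Pairs without that judgment are non-responsive (inactive). Sources used varied assay methods, commonly transient luciferase assays in mammalian cell lines.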
On to `CCCCCCCCCCCCCC(=O)OC`, for which the “odorant receptor agonist call” value is “inactive”.
To `CCCCCCCC(=O)[O-].[H+]` belongs “inactive”; to `CC(C)=CCCC(C)=CCCC(C)=CCO`, “inactive”; to `CCCCCCCCCCCC(=O)OCC`, “inactive”.
To `CCCCCCCCCCCC(=O)OC` belongs “inactive”.
In the case of `CC(C=O)Cc1ccc(C(C)(C)C)cc1` (stereo not drawn) it was “inactive”; in that of `CCCCCCCCCCCCCC(=O)OCC`, “inactive”.
Regarding `CCCC(=O)CC`, the “odorant receptor agonist call” value was “inactive”.
For `CCCCCCC(=O)[O-].[H+]`, the “odorant receptor agonist call” value was “inactive”.
To `CCCCCCCCCCCCCCC(=O)O` belongs “inactive”.
On to `C=C1CCC2CC1C2(C)C` (stereo not drawn), for which the “odorant receptor agonist call” value is “inactive”.
To `CC(C)=CCCC(C)=CCO` belongs “inactive”; to `CC(=O)O`, “inactive”; to `C=C(C)C1CC=C(C)CC1` (stereo not drawn), “inactive”.
In the case of `CCCCCCCC(=O)OCC` it was “inactive”.
To `CC(O)C(=O)[O-].[H+]` (stereo not drawn) belongs “inactive”; to `CCCCCCCCO`, “inactive”; to `Cc1cnc(C)cn1`, “inactive”.
On to `Cc1ccc(C(C)C)cc1`, for which the “odorant receptor agonist call” value was “inactive”.
To `CCC(=O)O` belongs “inactive”; to `O=c1ccc2ccccc2o1`, “inactive”; to `CCCO`, “inactive”.
To `CCCCCCCCCCCCCCCCCC(=O)OCC` belongs “inactive”.
For the compound `CCCCOCC(C)O` (stereo not drawn), the “odorant receptor agonist call” value was “inactive”.
In the case of `CCCCCCCCCCCCO` it was “inactive”; in that of `CCCCCCCCCC(=O)OCC`, “inactive”; in that of `CCCCCCCCCCCCCCCCCC(=O)[O-].[H+]`, “inactive”.
To `CCCCCCCC(=O)OC` belongs “inactive”.
